# High-throughput results: PubChem BioAssay, several laboratories
# A selection: hits, their analogues and other compounds. The true share with any hit is near 4%.
# Pf gamet viab: inhibitors of late stage P. falciparum gametocyte viability; actives 0.065% (n = 150,000); inhibition, % at 10.9 µM; P. falciparum stage V gametocytes, ATP luminescence, 24 h;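 active = inhibition above the mean plus 3 SD of compounds within the control limits, set per campaign, cut at about 38% in these data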
# KCC2 mod: modulators of human KCC2 chloride dependent transport. Q9H2X9. KCC2 cells, thallium flux FluoZin-2 fluorescence. B-score of Tl+ flux slope (higher = more flux/activation; lower = inhibition) at 10 µM. actives 2.2% (n = 190,000). AID 1456;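 active = thallium flux slope and its plate-corrected score both differing from the plate sample mean at a set confidence after two filtering rounds, in either direction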;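 note: slope of fluorescence scaled to starting intensity during 10 to 20 s after thallium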
# Target sequence (Q9H2X9 whole entry, looked up): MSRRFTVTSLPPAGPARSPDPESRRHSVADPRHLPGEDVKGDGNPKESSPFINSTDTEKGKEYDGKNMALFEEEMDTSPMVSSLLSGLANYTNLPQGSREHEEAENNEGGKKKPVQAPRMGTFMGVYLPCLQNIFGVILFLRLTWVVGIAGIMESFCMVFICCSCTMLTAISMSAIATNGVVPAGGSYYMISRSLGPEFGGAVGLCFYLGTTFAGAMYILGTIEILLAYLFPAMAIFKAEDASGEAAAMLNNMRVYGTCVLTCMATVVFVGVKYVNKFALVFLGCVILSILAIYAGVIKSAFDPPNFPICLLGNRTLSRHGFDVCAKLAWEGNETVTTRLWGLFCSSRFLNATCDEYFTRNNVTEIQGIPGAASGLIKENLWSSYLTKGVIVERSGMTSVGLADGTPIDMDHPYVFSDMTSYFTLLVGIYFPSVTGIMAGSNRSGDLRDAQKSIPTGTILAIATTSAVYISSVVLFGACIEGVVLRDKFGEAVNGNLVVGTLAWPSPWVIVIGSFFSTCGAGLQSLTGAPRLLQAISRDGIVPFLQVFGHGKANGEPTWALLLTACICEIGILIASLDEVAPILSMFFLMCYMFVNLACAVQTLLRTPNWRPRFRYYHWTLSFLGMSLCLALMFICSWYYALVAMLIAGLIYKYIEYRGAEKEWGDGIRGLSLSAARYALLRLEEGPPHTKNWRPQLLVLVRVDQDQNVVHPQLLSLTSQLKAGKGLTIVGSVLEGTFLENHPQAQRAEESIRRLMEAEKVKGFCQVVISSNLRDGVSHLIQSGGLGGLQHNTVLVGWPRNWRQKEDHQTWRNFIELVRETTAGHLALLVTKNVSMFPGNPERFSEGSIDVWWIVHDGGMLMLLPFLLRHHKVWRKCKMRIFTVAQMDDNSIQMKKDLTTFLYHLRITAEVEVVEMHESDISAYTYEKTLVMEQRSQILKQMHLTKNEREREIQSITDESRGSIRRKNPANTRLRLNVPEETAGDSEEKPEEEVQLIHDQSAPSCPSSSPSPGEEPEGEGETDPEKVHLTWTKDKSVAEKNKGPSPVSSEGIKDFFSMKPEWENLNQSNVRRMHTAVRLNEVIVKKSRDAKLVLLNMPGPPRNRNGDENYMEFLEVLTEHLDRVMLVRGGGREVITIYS
# WT yeast gro inh: growth inhibition of WT yeast, mitochondrial fusion screen. mitochondrial fusion phenotypic screen, WT strain. inhibition, % at 10 µM. actives 2.1% (n = 190,000). AID 1362; in the data active = inhibition above about 58%; tested in S. cerevisiae
# bCat nuc transl: beta-catenin nuclear translocation modulation; HeLa beta-catenin nuclear translocation, immunofluorescence imaging; nuclear translocation activity, % at 5 µM; actives 0.3% (n = 190,000); AID 1665;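 active = nuclear translocation activity above 50% at 5 µM, with a well cell count of 50 or more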;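 note: per-cell ratio of nuclear to cytoplasmic median beta-catenin stain intensity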
#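 System: Human HeLa cells, endogenous beta-catenin | Compound dosing: 5 µM primary, 0.02–20 µM confirmation | Timing: 24 h compound exposure at 37°C, 5% CO2 | Measured by: Fluorescence imaging of beta-catenin antibody stain plus DAPI | Read-out basis: % activation of per-cell nuclear versus cytoplasmic median beta-catenin signal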
# MT stabilize HCS: microtubule stabilization, imaging screen; HeLa tubulin immunostaining HCS, 24 h; share of cells brighter than vehicle mean+2SD; % tubulin-high responders, % at 10 µM; actives 0.83% (n = 200,000);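 active = plate Z-score above 3 for both tubulin-high and condensed-nucleus cell shares, with cell loss under 80%, at 10 µM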;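 note: anti alpha tubulin signal scored within the nucleus-defined area of each cell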
# Hits are given with their value; n = inactive; x = no result given.
SMILES,Pf gamet viab,KCC2 mod,WT yeast gro inh,bCat nuc transl,MT stabilize HCS
Cc1cccc(NC(=S)NNC(=O)c2ccco2)c1,n,x,n,n,n
C#CCN(C(=O)CC1C(=O)NCCN1C/C=C/c1ccccc1)C1CCCCC1 (stereo unspecified),n,n,n,n,n
O=C(NNc1nc(=O)c2cccnc2s1)c1ccccc1O,n,n,n,n,n
Cc1ccc(C(=O)NCCOc2cccc3cccnc23)cc1Cl,n,n,n,n,n
CNC(=S)N/N=C/c1cn(Cc2c(F)cccc2Cl)c2ccccc12,x,n,61.9,n,n
CC(C)C1C(C#N)=C(N)Oc2n[nH]c(-c3ccc4ccccc4c3)c21 (stereo unspecified),x,x,n,n,32.5
Clc1ccc(-n2ncc3c(NCc4ccco4)ncnc32)cc1,n,n,n,n,n
O=C(Nc1ccccc1N1CCCC1)c1ccco1,n,n,n,n,n
COc1cc(/C=N/NC(=O)COc2ccc(-n3cnnn3)cc2)ccc1OCC(N)=O,n,n,x,n,x
CC(=O)c1c(C)nc2sc3c(=N)n(N)cnc3c2c1-c1ccc(Cl)cc1,n,n,n,n,n
CCCCSCCCNC(=S)Nc1ccccc1C,n,n,73,n,n
CCn1ncc(Br)c1C(=O)Nc1ccccc1C(=O)OC,n,n,x,x,n
Cc1ccc(-c2csc3ncnc(Nc4ccc(N5CCOCC5)cc4)c23)cc1,x,n,64,n,n
Cc1ccc(OCCCCn2cnc3ccccc32)cc1,n,n,65.1,n,n
CC(C)N(C(=S)Nc1cc(S(=O)(=O)N2CCOCC2)ccc1Cl)c1ccccc1,n,n,n,n,n
CO/N=C\CC(=O)Nc1ccc(Oc2ccccc2)cc1,n,n,n,164.8,26.9
COc1cc(C2C(C#N)=C(N)Oc3cc4c(cc32)OCO4)cc(OC)c1OC (stereo unspecified),n,n,n,51,n
COc1cc2c(cc1NC(=S)Nc1cccc(C(F)(F)F)c1)oc1ccccc12,n,n,64,n,n
CC(=O)c1sc(N/N=C2\CC3CC2C(C)C3(C)C)nc1C (stereo unspecified),n,n,n,n,n
O=C(Cn1nnc2ccccc21)OCC(=O)c1ccccc1,x,3.2,n,n,n
O=C(N/N=C1\CCCc2ccccc21)c1ccc([N+](=O)[O-])cc1,n,3.1,n,n,n
Cc1ccc(S(=O)(=O)N2c3cc(C)ccc3OCC2C(C)(C)C)cc1 (stereo unspecified),n,n,69,n,n
CCCNC(=O)NC(=O)COC(=O)c1ccc(S(=O)(=O)N(C)c2ccccc2OC)cc1,n,n,n,n,15
Nc1nnc(CCOc2ccc(Cl)cc2)s1,n,n,n,n,n
Cc1nn(CCC(N)=S)c2nc(-c3cccs3)cc(C(F)(F)F)c12,n,n,75,n,n
SMILES,Pf gamet viab,KCC2 mod,WT yeast gro inh,bCat nuc transl,MT stabilize HCS
O=C(NC(=S)NCC1CCCO1)c1ccccc1Br (stereo unspecified),n,n,n,n,n
CCOC(=O)[C@H]1[C@H]2COc3ccc(OC)cc3[C@@H]2N2C(=O)CN(Cc3ccc(OC)cc3)C(=O)[C@@]12C,n,x,x,x,x
O=C1CSC(c2cccc([N+](=O)[O-])c2)N1C1CC2CCC1C2 (stereo unspecified),n,n,x,n,x
O=c1cc(N2CCCCC2)c(-c2ccccc2)nn1Cc1cccc(Cl)c1,n,n,86,x,n
N#CC1=C(N)Oc2cc3c(cc2C1c1ccc(Cl)cc1)OCO3 (stereo unspecified),n,n,n,n,n
CCn1cc(C2C3=C(CC(C)(C)CC3=O)N(c3ccccc3)C3=C2C(=O)CC(C)(C)C3)c(C)n1,n,n,n,n,n
CC(NC(=O)CCc1nnc(-c2ccccc2)o1)c1ccccc1 (stereo unspecified),n,n,n,n,n
CC(=O)Nc1ccc(S(=O)(=O)NCCCN2CCN(Cc3ccccc3)CC2)cc1Cl,n,n,x,n,x
COc1cc(/C=C2\S/C(=N/S(=O)(=O)c3ccc(C)cc3)NC2=O)c([N+](=O)[O-])cc1OC,n,-6.5,n,n,n
N#CCCCN1C(=O)C(=C(C#N)C#N)c2ccccc21,n,n,n,n,n
COc1cc(C2C(C#N)=C(N)Oc3cc(N(C)C)ccc32)cc2c1OCO2 (stereo unspecified),x,n,n,80,14
COCCN1Cc2cccc(C(=O)NC3CCCCCC3)c2C1=O,n,n,70.8,n,n
Cc1ccc(C(=O)Cn2c(C)cc(C)c(C#N)c2=O)cc1,x,n,n,n,n
CCOC(=O)N1CCC(N2CCCC(C(=O)c3cccc(OC)c3)C2)CC1 (stereo unspecified),n,n,x,n,x
COCCNC(=S)N/N=C(\C)c1ccc(OC(F)F)cc1,n,n,x,n,x
CC(c1cccs1)N(Cc1ccco1)C(=S)Nc1ccccc1Cl (stereo unspecified),n,n,63,n,n
CCN(CC)P(=O)(Nc1ccc(C)cc1Br)c1ccc(N(C)C)cc1NC(=O)c1ccco1 (stereo unspecified),n,n,60.2,n,n
O=C(Nc1cccc(C(=O)Nc2ccc(F)cc2F)c1)c1ccccc1,n,x,x,x,x
Cn1c(=O)n(CCc2ccccc2)c(=O)c2c1nc1n2CCCN1CCc1ccccc1,n,n,67,n,n
C(=N\Nc1nc(N2CCCCC2)nc(N2CCCCC2)n1)/c1c[nH]c2ccccc12,n,x,63,n,n
CC(C)(C)c1cc(/C=N/O)cc(C(C)(C)C)c1O,n,n,80,n,n
CCCOc1ccc(C(=O)NNC(=S)NC(=O)CC)cc1,n,6.9,n,n,n
CC(C)c1nc2sc3c(=S)nc[nH]c3c2c2c1CCC2,n,159,x,n,x
O=C(NCc1cccs1)c1nc2c(nnn2Cc2ccccc2Cl)c(=O)[nH]1,n,-2.72,n,n,n
COc1cc(C(=O)Nc2ccc(N(C)C)cc2)cc(OC)c1OC,x,x,n,n,26
SMILES,Pf gamet viab,KCC2 mod,WT yeast gro inh,bCat nuc transl,MT stabilize HCS
COc1ccc(OC)c(NS(=O)(=O)c2ccc(N3CCCC3=O)cc2)c1,n,x,n,147,22
C=CCNC(=S)NNC(=O)c1ccc(OCCC)cc1,x,n,n,n,n
COc1ccc(OCC(=O)Nc2ccc(C)cc2)cc1,n,x,n,n,n
CCC(C)(C)n1nnnc1C(c1ccncc1)N1CCN(c2cccc(OC)c2)CC1 (stereo unspecified),x,x,n,n,n
CCOc1ccc(C(=O)NCCCN2CCOCC2)cc1OCC,n,n,n,n,n
CCc1ccc(NC(=O)CSc2nc3ccccc3c(=O)n2CCCC(=O)N2CCCC2)cc1,n,n,n,x,27.4
CCOC1(OCC)C(c2ccc(Cl)cc2)C(C#N)(C#N)C1(OCC)OCC (stereo unspecified),n,n,65,n,n
COc1ccc(-n2ncc3c(NCc4ccco4)ncnc32)cc1,n,x,68,n,n
CC(C)C(NS(=O)(=O)c1ccc2c(c1)OCCCO2)C(=O)O (stereo unspecified),n,n,n,n,n
